Results reported in ChEMBL document CHEMBL4014347, “Targeting Mycolic Acid Transport by Indole-2-carboxamides for the Treatment of Mycobacterium abscessus Infections” (J Med Chem, 2017).
Values after ≈ are worked out from the molar mass of the structure shown.

How the values were obtained:
[1] = system: Mycobacteroides abscessus; assay: Antibacterial activity against Mycobacterium abscessus CIP104536 after 3 to 5 days by two fold serial dilution method; type: functional
Outline: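 Broth microdilution per CLSI in cation-adjusted Mueller–Hinton broth; exponential-phase inoculum 5 × 10^6 CFU/mL; two-fold serial dilutions from highest concentration, solvent wells as control; 30 °C for 3−5 days; MIC read visually and confirmed by absorbance at 560 nm; triplicate on three independent occasions.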

[2] = system: Mycobacterium tuberculosis; assay: Antibacterial activity against Mycobacterium tuberculosis by AlamarBlue assay; type: functional
Vero = assay: Cytotoxicity against African green monkey Vero cells; type: cell-based; conditions: Chlorocebus sabaeus
[3] = Selectivity index, ratio of IC50 for African green monkey Vero cells to MIC for Mycobacterium abscessus CIP104536; type: toxicity; conditions: read-out: Selectivity Index
[4] = Selectivity index, ratio of IC50 for African green monkey Vero cells to MIC=<90 for Mycobacterium tuberculosis; type: toxicity; conditions: read-out: Selectivity Index
[5] = Antibacterial activity against CF patient derived Mycobacterium abscessus subsp. bolletii isolate 108 rough variant after 3 to 5 days by two fold serial dilution method; type: functional; conditions: Mycobacteroides abscessus
Outline: (§1)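 Broth microdilution in cation-adjusted Mueller−Hinton broth per CLSI; inoculum 5 × 10^6 CFU/mL of exponential-phase bacteria; two-fold serial dilutions, solvent-only wells as control; 30 °C for 3−5 days; MIC read visually and confirmed by absorbance at 560 nm; triplicate on three independent occasions.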

[6] = system: Mycobacteroides abscessus; assay: Antibacterial activity against CF patient derived Mycobacterium abscessus subsp. massiliense isolate 212 smooth variant after 3 to 5 days by two fold serial dilution method; type: functional; outline: as §1
[7] = system: Mycobacteroides abscessus; assay: Antibacterial activity against CF patient derived Mycobacterium abscessus subsp. abscessus smooth variant after 3 to 5 days by two fold serial dilution method; type: functional; outline: as §1
[8] = system: Mycobacteroides abscessus; assay: Antibacterial activity against Addison's disease patient derived Mycobacterium abscessus subsp. massiliense isolate CIP108297 rough variant after 3 to 5 days by two fold serial dilution method; type: functional; outline: as §1
[9] = system: Mycobacteroides abscessus; assay: Antibacterial activity against CF patient derived Mycobacterium abscessus subsp. massiliense isolate 210 rough variant after 3 to 5 days by two fold serial dilution method; type: functional; outline: as §1
[10] = system: Mycobacteroides abscessus; assay: Antibacterial activity against CF patient derived Mycobacterium abscessus subsp. massiliense isolate 111 smooth variant after 3 to 5 days by two fold serial dilution method; type: functional; outline: as §1
[11] = Antibacterial activity against CF patient derived Mycobacterium abscessus subsp. bolletii isolate 116 smooth variant after 3 to 5 days by two fold serial dilution method; type: functional; conditions: Mycobacteroides abscessus; outline: as §1
[12] = system: Mycobacteroides abscessus; assay: Antibacterial activity against CF patient derived Mycobacterium abscessus subsp. massiliense isolate 107 smooth variant after 3 to 5 days by two fold serial dilution method; type: functional; outline: as §1
[13] = system: Mycobacteroides abscessus; assay: Antibacterial activity against CF patient derived Mycobacterium abscessus subsp. massiliense isolate 120 smooth variant after 3 to 5 days by two fold serial dilution method; type: functional; outline: as §1
[14] = Antibacterial activity against CF patient derived Mycobacterium abscessus subsp. bolletii isolate 112 rough variant after 3 to 5 days by two fold serial dilution method; type: functional; conditions: Mycobacteroides abscessus; outline: as §1
[15] = Antibacterial activity against non CF patient derived Mycobacterium abscessus subsp. bolletii isolate 17 smooth variant after 3 to 5 days by two fold serial dilution method; type: functional; conditions: Mycobacteroides abscessus; outline: as §1
[16] = Antibacterial activity against CF patient derived Mycobacterium abscessus subsp. bolletii isolate 97 smooth variant after 3 to 5 days by two fold serial dilution method; type: functional; conditions: Mycobacteroides abscessus; outline: as §1
[17] = system: Mycobacteroides abscessus; assay: Antibacterial activity against non CF patient derived Mycobacterium abscessus subsp. abscessus isolate CIP104536 rough variant after 3 to 5 days by two fold serial dilution method; type: functional; outline: as §1
[18] = system: Mycobacteroides abscessus; assay: Antibacterial activity against non CF patient derived Mycobacterium abscessus subsp. abscessus isolate 3022 rough variant after 3 to 5 days by two fold serial dilution method; type: functional; outline: as §1
[19] = system: Mycobacteroides abscessus; assay: Antibacterial activity against CF patient derived Mycobacterium abscessus subsp. massiliense isolate 100 smooth variant after 3 to 5 days by two fold serial dilution method; type: functional; outline: as §1
[20] = Antibacterial activity against non CF patient derived Mycobacterium abscessus subsp. bolletii isolate 19 rough variant after 3 to 5 days by two fold serial dilution method; type: functional; conditions: Mycobacteroides abscessus; outline: as §1
[21] = system: Mycobacteroides abscessus; assay: Antibacterial activity against CF patient derived Mycobacterium abscessus subsp. massiliense isolate 140 smooth variant after 3 to 5 days by two fold serial dilution method; type: functional; outline: as §1
[22] = system: Mycobacteroides abscessus; assay: Antibacterial activity against non CF patient derived Mycobacterium abscessus subsp. abscessus isolate CIP104536 smooth variant after 3 to 5 days by two fold serial dilution method; type: functional; outline: as §1
[23] = system: Mycobacteroides abscessus; assay: Antibacterial activity against CF patient derived Mycobacterium abscessus subsp. abscessus rough variant after 3 to 5 days by two fold serial dilution method; type: functional; outline: as §1
[24] = system: Mycobacteroides abscessus; assay: Antibacterial activity against CF patient derived Mycobacterium abscessus subsp. abscessus isolate 2524 rough variant after 3 to 5 days by two fold serial dilution method; type: functional; outline: as §1
[25] = system: Mycobacteroides abscessus; assay: Antibacterial activity against non CF patient derived Mycobacterium abscessus subsp. abscessus isolate 2587 smooth variant after 3 to 5 days by two fold serial dilution method; type: functional; outline: as §1
[26] = system: Mycobacteroides abscessus; assay: Antibacterial activity against Addison's disease patient derived Mycobacterium abscessus subsp. massiliense isolate CIP108297 smooth variant after 3 to 5 days by two fold serial dilution method; type: functional; outline: as §1
[27] = system: Mycobacteroides abscessus; assay: Antibacterial activity against CF patient derived Mycobacterium abscessus subsp. abscessus isolate 1298 smooth variant after 3 to 5 days by two fold serial dilution method; type: functional; outline: as §1
[28] = Antibacterial activity against Mycobacterium abscessus subsp. bolletii isolate CIP108541 smooth variant after 3 to 5 days by two fold serial dilution method; type: functional; conditions: Mycobacteroides abscessus; outline: as §1
[29] = Antibacterial activity against CF patient derived Mycobacterium abscessus subsp. bolletii isolate 114 smooth variant after 3 to 5 days by two fold serial dilution method; type: functional; conditions: Mycobacteroides abscessus; outline: as §1
[30] = system: Mycobacteroides abscessus; assay: Antibacterial activity against CF patient derived Mycobacterium abscessus subsp. abscessus isolate 2648 rough variant after 3 to 5 days by two fold serial dilution method; type: functional; outline: as §1
[31] = system: Mycobacteroides abscessus; assay: Antibacterial activity against CF patient derived Mycobacterium abscessus subsp. abscessus isolate 2069 smooth variant after 3 to 5 days by two fold serial dilution method; type: functional; outline: as §1
[32] = system: Mycobacteroides abscessus; assay: Antibacterial activity against CF patient derived Mycobacterium abscessus subsp. massiliense isolate 185 smooth variant after 3 to 5 days by two fold serial dilution method; type: functional; outline: as §1
[33] = system: Mycobacteroides abscessus; assay: Antibacterial activity against CF patient derived Mycobacterium abscessus subsp. abscessus isolate 3321 smooth variant after 3 to 5 days by two fold serial dilution method; type: functional; outline: as §1
[34] = system: Mycobacteroides abscessus; assay: Antibacterial activity against CF patient derived Mycobacterium abscessus subsp. massiliense isolate 122 smooth variant after 3 to 5 days by two fold serial dilution method; type: functional; outline: as §1

Structure (SMILES): Cc1cccc2[nH]c(C(=O)NC3CCCCCC3)cc12
- MIC [1]: 0.25 µg/mL (≈ 0.925 µM)
- MIC=<90 [2]: 0.0313 µg/mL (≈ 0.116 µM)

Structure (SMILES): Cc1cc(C)c2cc(CNC3CCCCCCC3)[nH]c2c1
- MIC [1]: 0.5 µg/mL (≈ 1.76 µM)
- MIC=<90 [2]: 0.125 µg/mL (≈ 0.439 µM)

Structure (SMILES): Cc1cc(C)c2cc(C(=O)NC3CCCCCCC3)oc2c1
- MIC [1]: 0.5 µg/mL (≈ 1.67 µM)
- MIC=<90 [2]: 8 µg/mL (≈ 26.7 µM)

Structure (SMILES): CC1(C)C2CC[C@@]1(C)C(NC(=O)c1cc3c(Cl)cc(Cl)cc3[nH]1)C2 (stereo partly drawn)
- MIC [1]: > 32 µg/mL
- IC50 (Vero): 8 µg/mL (≈ 21.9 µM)
- selectivity ratio [3]: 0.25
- selectivity ratio [4]: 513
- MIC=<90 [2]: 0.0156 µg/mL (≈ 0.0427 µM)

Structure (SMILES): NCC[C@H](O)C(=O)N[C@@H]1C[C@H](N)[C@@H](O[C@H]2O[C@H](CN)[C@@H](O)[C@H](O)[C@H]2O)[C@H](O)[C@H]1O[C@H]1O[C@H](CO)[C@@H](O)[C@H](N)[C@H]1O [AMIKACIN]
- MIC [5]: 12.8 µg/mL (≈ 21.9 µM)
- MIC [6]: 25 µg/mL (≈ 42.7 µM)
- MIC [7]: 12.5 µg/mL (≈ 21.3 µM)
- MIC [8]: 12.5 µg/mL (≈ 21.3 µM)
- MIC [9]: 12.5 µg/mL (≈ 21.3 µM)
- MIC [10]: 25 µg/mL (≈ 42.7 µM)
- MIC [11]: 12.5 µg/mL (≈ 21.3 µM)
- MIC [12]: 12.5 µg/mL (≈ 21.3 µM)
- MIC [13]: 12.5 µg/mL (≈ 21.3 µM)
- MIC [14]: > 100 µg/mL
- MIC [15]: 12.5 µg/mL (≈ 21.3 µM)
- MIC [16]: 12.5 µg/mL (≈ 21.3 µM)
- MIC [17]: 12.5 µg/mL (≈ 21.3 µM)
- MIC [18]: 12.5 µg/mL (≈ 21.3 µM)
- MIC [19]: > 100 µg/mL
- MIC [20]: 50 µg/mL (≈ 85.4 µM)
- MIC [21]: 25 µg/mL (≈ 42.7 µM)
- MIC [22]: 25 µg/mL (≈ 42.7 µM)
- MIC [23]: 12.5 µg/mL (≈ 21.3 µM)
- MIC [24]: 25 µg/mL (≈ 42.7 µM)
- MIC [25]: 25 µg/mL (≈ 42.7 µM)
- MIC [26]: 25 µg/mL (≈ 42.7 µM)
- MIC [27]: 12.5 µg/mL (≈ 21.3 µM)
- MIC [28]: 25 µg/mL (≈ 42.7 µM)
- MIC [29]: 12.5 µg/mL (≈ 21.3 µM)
- MIC [30]: 12.5 µg/mL (≈ 21.3 µM)
- MIC [31]: 25 µg/mL (≈ 42.7 µM)
- MIC [32]: 25 µg/mL (≈ 42.7 µM)
- MIC [33]: 25 µg/mL (≈ 42.7 µM)
- MIC [34]: 12.5 µg/mL (≈ 21.3 µM)

Structure (SMILES): NNC(=O)c1ccncc1 [ISONIAZID]
- IC50 (Vero): > 256 µg/mL
- selectivity ratio [4]: > 6400
- MIC=<90 [2]: 0.04 µg/mL (≈ 0.292 µM)

Structure (SMILES): C[C@@H]1[C@@H](NC(=O)c2cc3c(Cl)cc(Cl)cc3[nH]2)C[C@H]2C[C@@H]1C2(C)C
- MIC [1]: 128 µg/mL (≈ 350 µM)
- IC50 (Vero): 16 µg/mL (≈ 43.8 µM)
- selectivity ratio [3]: 0.125
- selectivity ratio [4]: 2050
- MIC=<90 [2]: 0.0078 µg/mL (≈ 0.0214 µM)

Structure (SMILES): Cc1ccc2[nH]c(C(=O)NC3CCCCCC3)cc2c1
- MIC [1]: 0.25 µg/mL (≈ 0.925 µM)
- MIC=<90 [2]: 0.25 µg/mL (≈ 0.925 µM)

Structure (SMILES): COc1cc(OC)c2cc(C(=O)NC3CCCCCC3)[nH]c2c1
- MIC [1]: 1 µg/mL (≈ 3.16 µM)
- MIC=<90 [2]: 0.0625 µg/mL (≈ 0.198 µM)

Structure (SMILES): CC(C)=CCC/C(C)=C/CNC(=O)c1cc2c(Cl)cc(Cl)cc2[nH]1
- MIC [1]: > 32 µg/mL
- MIC=<90 [2]: 4 µg/mL (≈ 10.9 µM)

Structure (SMILES): O=C(Nc1nc2ccc(OC(F)(F)F)cc2s1)C1CCCCCC1
- MIC [1]: > 32 µg/mL
- MIC=<90 [2]: 128 µg/mL (≈ 357 µM)

Structure (SMILES): Cc1ccc2cc(C(=O)NC3CCCCCC3)[nH]c2c1
- MIC [1]: 0.25 µg/mL (≈ 0.925 µM)
- MIC=<90 [2]: 0.0313 µg/mL (≈ 0.116 µM)

Structure (SMILES): Cc1cc(C)c2cc(CNC(=O)C3CCCCCC3)[nH]c2c1
- MIC [1]: > 32 µg/mL
- MIC=<90 [2]: 16 µg/mL (≈ 53.6 µM)

Structure (SMILES): O=C(NC12CC3CC(CC(C3)C1)C2)c1cc2c(Cl)cc(Cl)cc2[nH]1
- MIC [1]: > 32 µg/mL
- IC50 (Vero): ≥ 32 µg/mL
- selectivity ratio [3]: ≥ 1
- selectivity ratio [4]: ≥ 8210
- MIC=<90 [2]: 0.0039 µg/mL (≈ 0.0107 µM)

Structure (SMILES): O=C(NC1Cc2ccccc2C1)c1cc2c(Cl)cc(Cl)cc2[nH]1
- MIC [1]: > 32 µg/mL
- MIC=<90 [2]: 0.25 µg/mL (≈ 0.724 µM)
